TRPC6 activator – mouse TRPC6 channel activation. Q61143. HEK293-TRPC6 membrane potential dye fluorescence; stronger effect = higher value. B-score at 10 µM. actives 0.13% (n = 310,000). AID 2550;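 active means B-score of the integrated fluorescence ratio above library mean plus 3 SD, and starting fluorescence ratio within library mean plus 5 SD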;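 further: higher score means more depolarization so channel activation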
Target sequence (Q61143 whole entry, looked up): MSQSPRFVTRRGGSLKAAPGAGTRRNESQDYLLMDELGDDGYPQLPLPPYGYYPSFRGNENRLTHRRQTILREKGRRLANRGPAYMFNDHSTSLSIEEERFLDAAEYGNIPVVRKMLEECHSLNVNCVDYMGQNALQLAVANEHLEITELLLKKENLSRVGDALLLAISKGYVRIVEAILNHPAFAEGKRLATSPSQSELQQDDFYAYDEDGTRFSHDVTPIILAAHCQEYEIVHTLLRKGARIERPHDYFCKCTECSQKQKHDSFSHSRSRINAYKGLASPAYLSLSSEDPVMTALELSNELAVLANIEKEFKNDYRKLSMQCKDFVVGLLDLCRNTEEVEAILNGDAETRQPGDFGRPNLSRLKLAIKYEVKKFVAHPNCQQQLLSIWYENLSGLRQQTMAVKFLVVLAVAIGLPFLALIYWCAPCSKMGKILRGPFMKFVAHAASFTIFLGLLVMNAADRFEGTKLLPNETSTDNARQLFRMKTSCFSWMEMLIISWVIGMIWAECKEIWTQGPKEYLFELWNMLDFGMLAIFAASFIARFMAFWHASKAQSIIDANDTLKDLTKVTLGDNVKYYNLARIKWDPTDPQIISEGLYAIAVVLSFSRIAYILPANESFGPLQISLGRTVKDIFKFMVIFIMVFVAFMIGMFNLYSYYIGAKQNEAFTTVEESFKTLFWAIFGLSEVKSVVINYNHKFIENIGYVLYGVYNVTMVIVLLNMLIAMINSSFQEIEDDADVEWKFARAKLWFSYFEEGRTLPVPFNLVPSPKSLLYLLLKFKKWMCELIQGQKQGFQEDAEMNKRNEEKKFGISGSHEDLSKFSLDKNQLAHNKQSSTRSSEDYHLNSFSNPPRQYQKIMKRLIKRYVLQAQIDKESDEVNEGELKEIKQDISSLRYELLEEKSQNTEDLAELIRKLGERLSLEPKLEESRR
TRPC4 potent – allosterically enhances the mouse TRPC4 cation channel; Q9QUQ5; HEK293 TRPC4beta/mu-opioid, DAMGO EC20, Fluo-4 Ca2+ flux; stronger effect = higher value; B-score at 10 µM; actives 0.42% (n = 310,000); AID 2227;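 active means B-score of calcium response area above 5 SD of library B-scores, with initial fluorescence ratio within 5 SD of library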
TRPC6 inh – mouse TRPC6 channel inhibition. Q61143. HEK293-TRPC6, membrane potential dye, ACh-evoked depolarization; stronger effect = lower value. B-score at 10 µM. actives 1.1% (n = 310,000);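 active means B-score under library mean minus 3 SD, initial fluorescence not abnormally high, positive integrated signal ratio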;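 further: B-score derived from integrated fluorescence ratio over the kinetic read; more negative B-score means stronger inhibition of depolarization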
TRPC4 act – TRPC4 (mouse) channel activation. HEK293 TRPC4beta/mu-opioid, Fluo4 calcium fluorescence; stronger effect = higher value. B-score at 10 µM. Q9QUQ5. actives 0.49% (n = 310,000);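 active means B-score above 5 SD of library B-scores, and initial fluorescence ratio not above library mean plus 5 SD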;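 further: positive B-score marks a calcium rise read as TRPC4 activation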
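Technique: kinetic Fluo4 calcium fluorescence; Test system: TRPC4beta and mu-opioid receptor HEK293 stable cells; Measure: B-scored integrated calcium fluorescence ratio; Benchmarks: low control buffer alone, high control maximal DAMGO; Schedule: 45 min room-temperature Fluo4 loading, 110 s read.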
TRPC4 inh – blocks the mouse TRPC4 cation channel | actives 0.39% (n = 300,000) | HEK293 TRPC4beta/mu-opioid, DAMGO-evoked Fluo4 calcium flux; stronger effect = lower value | B-score at 10 µM | Q9QUQ5;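 active means B-score over 3 SD under the library average, no early fluorescence shift, positive overall ratio signal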
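Assay system: TRPC4beta/mu-opioid receptor HEK293 cell line; compound dosing: single concentration per test compound; detection: Fluo4 Ca2+ flux fluorescence; evaluation: per-well B score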
TRPC4 spec 2 – second check of whether TRPC6 inhibitors also affect mouse TRPC4. shares compounds with TRPC6 inh. actives 42% (n = 920). inhibition, % at 10 µM. HEK293 TRPC4/MOR, membrane potential dye fluorescence; channel activated by saturating DAMGO dose. AID 2776;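 active means compounds whose fluorescence signal differed from control wells by over 3 SD, either direction, in both duplicate plates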
TRPC4 spec – tests whether TRPC6 inhibitors also affect mouse TRPC4 | actives 61% (n = 920) | shares compounds with TRPC6 inh | activity change, negative = inhibition, % at 10 µM | AID 2777 | HEK293 TRPC4/mu-opioid, membrane potential fluorescence;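 active means rise or fall in signal beyond 3 SD of buffer-only wells in both replicate plates, either sign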;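 further: integrated kinetic ratio of fluorescence range over baseline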
HEK293 MPD ctr 2-1 – second check of TRPC6 inhibitor effects in parental HEK293 cells. parental HEK293 membrane potential dye fluorescence; maximal acetylcholine challenge after compound addition. shares compounds with TRPC6 inh. signal change vs control, % at 10 µM. actives 31% (n = 920);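 active means membrane potential signal moving either way by over 3 SD of the maximum-effect control, in both duplicate plates, meaning non-specific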
HEK293 MPD ctr-1 – counter-screen for TRPC6 inhibitors: effect in parental HEK293 cells. shares compounds with TRPC6 inh. parental HEK293 membrane potential dye fluorescence. membrane potential signal change, % at 10 µM. actives 60% (n = 920). AID 2780;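 active means membrane potential signal shifting up or down by more than 3 SD of buffer-only wells, on both duplicate plates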
HEK293 MPD ctr-2 – counter-screen for TRPC6 modulators: effect in parental HEK293 cells | shares compounds with TRPC6 inh | membrane potential dye fluorescence | membrane potential signal change, % at 10 µM | actives 51% (n = 2,400) | AID 488924;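 active means membrane potential signal moves up or down beyond 5 SD from buffer-only wells, on both duplicate plates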
HEK293 MPD ctr 2-2 – second counter-screen for TRPC6 modulators: effect in parental HEK293 cells | shares compounds with TRPC6 inh | membrane potential dye fluorescence; after compound, maximal acetylcholine stimulation | inhibition, % at 10 µM | actives 14% (n = 2,400);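 active means membrane potential signal drops by more than 5 SD from the mean control signal, in both duplicate plates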
TRPC4/MOR mod – mouse TRPC4 off-target activity of TRPC6 modulators; actives 69% (n = 2,400); AID 488927; HEK293 TRPC4/mu-opioid, membrane potential fluorescence; percent change from control (negative = decrease, positive = increase), % at 10 µM; shares compounds with TRPC6 inh;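 active means membrane potential signal moved up or down beyond 5 SD of buffer control wells, in both duplicate plates, actives on both sides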
TRPC4 ctr inh 2 – second check of whether TRPC6 modulators also affect mouse TRPC4. shares compounds with TRPC6 inh. HEK293 TRPC4/mu-opioid, membrane potential dye fluorescence; stimulated with maximal-effect DAMGO. inhibition, % at 10 µM. actives 55% (n = 2,400);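 active means drop in membrane potential signal beyond 5 SD of the control wells in both duplicate plates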;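 further: TRPC4 counter screen for TRPC6 hits run under conditions tuned for TRPC6 not TRPC4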
TRPC6 inh conf – confirmation of mouse TRPC6 inhibitors; shares compounds with TRPC6 inh; HEK293-TRPC6, membrane potential dye, ACh-evoked depolarization; inhibition, % at 10 µM; actives 43% (n = 3,300);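 active means fluorescence ratio falls more than 5 SD below the full-stimulation control mean, in both duplicate runs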;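 further: integrated fluorescence ratio of peak minus minimum over baseline after agonist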
TRPC6 act conf – confirmation of mouse TRPC6 activators; shares compounds with TRPC6 inh; HEK293-TRPC6 membrane potential dye fluorescence, FDSS; activation, % at 10 µM; actives 11% (n = 2,800); AID 488961;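 active means ratio signal rise beyond 5 SD above unstimulated control wells' mean, seen in both duplicate runs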
A number is an active result; n = inactive; x = no result shown. Sampled rows, rich in hits. Any-hit rate of the full collection: about 2.3%.

SMILES	TRPC6 activator	TRPC4 potent	TRPC6 inh	TRPC4 act	TRPC4 inh	HEK293 MPD ctr-2	HEK293 MPD ctr 2-2	TRPC4/MOR mod	TRPC4 ctr inh 2	TRPC6 inh conf	TRPC6 act conf	others
CSc1ccc(C(=O)C2CCCN(Cc3ccc(N4CCNC4=O)cc3)C2)cc1 (centres undefined)	n	n	-5.8	n	n	n	n	n	88%	55%	n
COc1cc2c(cc1OC)C1(Nc3c-2c(Cc2ccccc2)nn3-c2ccccc2)C(=O)Nc2ccccc21 (centres undefined)	n	n	-6.8	n	n	x	x	x	x	n	n	TRPC4 spec 2=n;TRPC4 spec=-9.5%;HEK293 MPD ctr 2-1=n;HEK293 MPD ctr-1=n
Cc1ccc2nc3c(c(C(=O)O)c2c1)CCC3	n	n	n	n	n	x	x	x	x	x	x
Cc1ccccc1-c1nnc(-c2cccs2)o1	n	n	n	n	n	x	x	x	x	x	x
O=C(NCCCN1CCOCC1)c1cnccn1	n	n	n	n	n	x	x	x	x	x	x
c1csc(Cc2nc3ccccc3[nH]2)c1	n	n	-14	n	n	n	n	n	n	n	n
Brc1ccccc1OCCCN1CCCC1	n	n	n	n	n	x	x	x	x	x	x
CCN(CC)CCN(C(=O)C1=COCCO1)c1nc2cc3c(cc2s1)OCO3	n	n	-6.84	n	n	x	x	x	x	n	n	TRPC4 spec 2=51.5%;TRPC4 spec=-21.6%;HEK293 MPD ctr 2-1=n;HEK293 MPD ctr-1=-183.5%
Nc1nc(-c2ccccc2)nc2sc3c(c12)CCCC3	n	n	n	n	n	x	x	x	x	x	x
CCCC(=O)Nc1cccc2c1CCCC2	n	n	n	n	n	x	x	x	x	x	x
Cc1ccc(C(=O)NC(=S)NCc2ccccc2)cc1Br	n	n	n	n	n	x	x	x	x	x	x
CCOC(=O)c1c(NC(=O)C2C3C=CC(CC3)C2C(=O)O)sc(C)c1CC (centres undefined)	12.4	n	n	n	n	109.5%	n	21.0%	n	n	60.5%
CCCCCOc1ccc(Br)cc1CSC(=N)N	n	n	-6.44	n	n	135.0%	n	24.5%	76.0%	n	x
Cc1c(Cl)cccc1NC(=O)CNc1ccccc1F	n	n	n	n	n	x	x	x	x	x	x
COc1ccccc1Nc1nnc(SCC(=O)N2CCCC2=O)s1	n	n	-5.1	n	n	n	n	n	n	n	n
O=C(c1cc(COc2ccc(F)cc2F)on1)N1CCSCC1	n	n	n	n	n	x	x	x	x	x	x

Bioassay records deposited in PubChem BioAssay by Johns Hopkins Ion Channel Center.
